Sampled rows, rich in hits. Any-hit rate of the full collection: about 2.2%.
IMP-1 inhibitor = IMP-1 metallo-beta-lactamase inhibitors, primary screen, biochemical, epi-absorbance readout, Pseudomonas aeruginosa enzyme; metallo-beta-lactamase IMP-1 (Pseudomonas aeruginosa); purified IMP-1, nitrocefin hydrolysis, epi-absorbance fluorescence; inhibition, % at 5.6 µM; actives 0.45% (n = 290,000);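 active = inhibition above the mean plus 3 SD of all compounds in the same screening run, cut at about 4.5% in these data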;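 also: 0% = IMP-1 with DMSO and 100% = DMSO wells lacking enzyme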
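Test system: recombinant IMP-1 enzyme, purified / Medium: HEPES buffer pH 7.1 with ZnSO4 and Brij 35 / Doses: single dose, 5.6 µM / Times: 25 °C, 15 min preincubation, 25 min reaction / Detection: Epi-absorbance via hydrolysed-nitrocefin quenching of white-plate fluorescence, 480/530 nm, EDTA stop / Evaluation: percent inhibition from optical density relative to buffer-blank wells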
VIM-2 inhibitor = VIM-2 metallo-beta-lactamase inhibitors, primary screen, biochemical, epi-absorbance readout, Pseudomonas aeruginosa enzyme. inhibition, % at 5.6 µM. actives 0.89% (n = 290,000). purified VIM-2, nitrocefin hydrolysis, epi-absorbance fluorescence;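 active = inhibition above the mean of all tested compounds plus 3 SD, cutoff set per screening run, cut at about 7.5% in these data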;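 also: red hydrolysis product quenches plate fluorescence so inhibitors raise well fluorescence; 0% = enzyme with DMSO and 100% = DMSO without enzyme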
PABP1 MLLE inh = inhibitors of PABP1 MLLE–PAM2 peptide binding, primary screen, biochemical, fluorescence polarization, FITC-PAM2, GST-MLLE; Polyadenylate-binding protein 1 (Homo sapiens), P11940; inhibition, % at 20 µM; actives 0.36% (n = 360,000); AID 588489, 2011; in the data active = inhibition above about 35%, passing the limit was not always enough;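 also: plate controls were DMSO wells with GST-MLLE for no effect and wells lacking GST-MLLE protein for full effect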
eIF4H inh = human eIF4H binding inhibitors, primary screen, translation initiation inhibitor project, biochemical, uHTS, fluorescence polarization; Eukaryotic translation initiation factor 4H (Homo sapiens), Q15056; eIF4H fluorescence polarization binding assay; inhibition, % at 35 µM; actives 0.94% (n = 290,000); AID 2012, 2009;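 also: calls also rest on retests at 20 µM and on dose response follow-up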
PABP FP inh = PABP poly(A) RNA binding inhibitors, primary screen, biochemical, fluorescence polarization, uHTS; Polyadenylate-binding protein 1 (Homo sapiens), P11940; calls only at 35 µM; actives 1% (n = 290,000); AID 2014, 2009;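 also: calls also rest on retests at 20 µM and on dose response follow-up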
* = called active by the depositor; i = inactive; ? = inconclusive; / = no result given; + = active, no number. Unless noted, no rule for the calls is given here.

SMILES | IMP-1 inhibitor | VIM-2 inhibitor | PABP1 MLLE inh | eIF4H inh | PABP FP inh
CCCNc1cc(C)c(C#N)c2nc3ccccc3n12 | -3.3 | 3.9 | -7.2 | 16.2 | i
O=[N+]([O-])c1ccc(/C([O-])=C(/C(=S)NCc2ccco2)[n+]2ccccc2)cc1 | -2.3 | -6.3 | -46.0 | 84.0 | i
Cc1ccc(NC(=S)N(CCCN2CCN(C)CC2)Cc2cccs2)cc1C | -0.6 | 3.0 | -64.0 | 6.1 | +
CC(=O)c1ccc2c(c1)N(CCCN(C)C)c1ccccc1S2 | / | / | 50.2* | / | /
COc1ccc(/C=N/NC(=O)CN(C)S(=O)(=O)c2ccc(NC(C)=O)cc2)cc1 | 31.3* | -2.2 | -1.4 | 0.9 | i
[O-]/C(=C(\C(=S)NCc1ccco1)[n+]1ccccc1)c1ccccc1Br | 4.8* | -0.2 | -1.1 | 21.7 | i
N=C1C(c2nc(-c3ccc(Cl)cc3)cs2)=C(O)CN1CCCN1CCOCC1 | -2.5 | 13.9* | -31.0 | -3.1 | i
CCCCN(C(=O)c1cccc(S(=O)(=O)N2CCN(C)CC2)c1)c1c(N)n(CCCC)c(=O)[nH]c1=O | / | / | -3.2 | / | /
CCOC(=O)C1=C(O)/C(=C/c2ccc(-c3ccccc3C(=O)O)o2)SC1=Nc1ccc(C)cc1 | / | / | -109.9 | / | /
Cc1ncc(CO)c2c1Oc1nc(-c3ccccc3)nc(SCC(=O)N3CCCCC3)c1C2 | -1.2 | 4.7 | -5.2 | -10.7 | i
Fc1ccc(Oc2cnc3ccccc3n2)cc1 | -2.7 | -1.9 | 14.8 | 8.3 | i
N#C/C(=C\c1ccc(C(=O)O)cc1)c1ccccn1 | -1.6 | 1.9 | -3.8 | 64.2* | +
CC(C)COC(=O)N(C)C[C@@H]1OCc2cnnn2CCCC(=O)N([C@H](C)CO)C[C@H]1C | / | / | -8.3 | / | /
NC(=O)COc1ccc(/C=N/NS(=O)(=O)c2ccccc2)cc1 | -3.7 | -2.6 | -36.7 | 96.1 | +
CCc1ccc(C(=O)CSC2=C(C#N)C(c3ccco3)C(C(C)=O)=C(C)N2)cc1 (stereo not drawn) | -1.4 | -1.6 | / | 71.5* | i
CCc1n[nH]c(=S)n1/N=C/c1cc(OC)cc([N+](=O)[O-])c1O | 4.6* | -0.8 | -1.7 | 59.7 | i
O=C1NC(=Nc2ccc(O)cc2)S/C1=C/c1ccco1 | -1.8 | 0.6 | -21.3 | 71.8 | i
CCCc1cc(NCc2ccccn2)n2c(nc3ccccc32)c1C#N | -3.2 | 4.4 | 6.6 | 2.6 | i
COc1cccc(CCC2C(=O)CCCC2=O)c1 | / | / | 13.1 | / | /
Cc1ccc(NC(=S)N/N=C2\CC(C)(C)Oc3ccc(O)cc32)cc1 | -0.4 | -0.6 | 28.5 | -1.7 | i
Cc1c(C(=O)NNC(=S)Nc2cccc(Cl)c2)nnn1-c1ccccc1 | -2.4 | -6.3 | 24.9 | 12.2 | i
COc1ccc(CCC(=O)Nc2ccccc2C(F)(F)F)cc1 | -5.2 | -3.7 | -2.1 | 79.6* | +
CCOC(=O)CCC(=O)NCc1ccc2c(c1)cc(C)n2C | -1.8 | -4.9 | 21.4 | 102.6 | +
CCC(C)(C)n1nnnc1C(c1ccccc1OC)N1CCN(C(=O)c2ccco2)CC1 (stereo not drawn) | -3.2 | -0.5 | 6.9 | -6.3 | i
Cc1ccc(C2/C(=C(/O)c3ccccc3)C(=O)C(=O)N2CCN2CCOCC2)o1 (stereo not drawn) | 2.5 | -0.8 | 4.2 | 11.2 | i
SMILES | IMP-1 inhibitor | VIM-2 inhibitor | PABP1 MLLE inh | eIF4H inh | PABP FP inh
COc1ccc(NS(=O)(=O)c2cccc(C(=O)N3CCN(C/C=C/c4ccccc4)CC3)c2)cc1 | / | / | -11.4 | / | /
Cn1nnc2c(C(N)=O)ncn2c1=O | -2.3 | -3.0 | 39.3* | 3.4 | i
O=C1C2CC=C(Cl)CC2C(=O)N1CN(Cc1ccco1)CN1C(=O)C2CC=C(Cl)CC2C1=O (stereo not drawn) | 0.7 | -0.1 | -7.4 | 65.8* | +
Cc1ccc(S(=O)(=O)Nc2ccc(Oc3cccnc3)nc2)cc1 | -2.4 | -4.3 | -1.4 | -7.7 | i
Cc1onc(-c2c(F)cccc2Cl)c1C(=O)NC(=S)Nc1c(C)n(C)n(-c2ccccc2)c1=O | -2.9 | -1.0 | 45.1* | -3.3 | i
O=C(Nc1ccc(Cl)cc1)c1cccnc1N1CCCCC1 | 20.3* | -0.3 | 2.8 | -2.0 | i
CC(=O)N1[C@H](C)C=C[C@]1(Cc1ccccc1)C(=O)NCCN1CCOCC1 | / | / | -2.4 | / | /

Bioassay records (PubChem BioAssay)
